Test results reported in ChEMBL document CHEMBL2311274, “Triazole-based inhibitors of geranylgeranyltransferase II” (Bioorg Med Chem Lett, 2013).

Tests used:
[1] = Inhibition of recombinant GGTase 2 (unknown origin) by scintillation counting in presence of [3H]GGPP; design: species or system Homo sapiens
In short: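 Recombinant GGTase II reaction containing radiolabeled GGPP as prenyl donor, a Rab protein as acceptor substrate, and REP. IC50 obtained from inhibition of transfer.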

RPMI-8226 = experiment: Cytotoxicity against human multiple myeloma RPMI8226 measured after 24 to 48 hrs by MTT assay; type: functional, cell-based

SMILES | IC50 [1] [mM] | IC50 (RPMI-8226) [mM]
CC(C)=CCCC(C)=CCn1cc(CC(P(=O)(O)O)P(=O)(O)O)nn1 (mixture of isomers) | > 2 | > 1
CC(C)=CCC/C(C)=C/CCC(C)=CCn1cc(CC(P(=O)(O)O)P(=O)(O)O)nn1 (mixture of isomers) | 0.65 | 0.9
O=P(O)(O)C(O)(Cc1cccnc1)P(=O)(O)O [RISEDRONIC ACID] | > 1 | 
O=P(O)(O)C(Cc1cn(Cc2ccccc2)nn1)P(=O)(O)O | 2 | > 1
O=P(O)(O)C(Cc1cn(Cc2ccc3ccccc3c2)nn1)P(=O)(O)O | > 2 | > 1
CC(C)=CCC/C(C)=C/CC/C(C)=C/CCC(C)=CCn1cc(CC(P(=O)(O)O)P(=O)(O)O)nn1 (mixture of isomers) | 0.1 | 1
